Converted amounts (≈) assume the structure as drawn. The source made the active and inactive calls. No cut-off for these calls is given here.
Assays:
Streptococcus pyogenes = assay: Antibacterial activity against Streptococcus pyogenes ATCC 51339 assessed as growth inhibition after 16 to 20 hrs by broth microdilution method; assay type: functional
Summary of the method: (§1)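 Broth microdilution susceptibility testing following the CLSI M7-A7 standard; MIC determined.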

Enterococcus faecalis = assay: Antibacterial activity against Enterococcus faecalis ATCC 29212 assessed as growth inhibition after 16 to 20 hrs by broth microdilution method; assay type: functional; summary of the method: as §1
[1] = Solubility of the compound in PBS at pH 7.4 after 24 hrs by turbidimetric analysis; assay type: physicochemical
Summary of the method: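 Doubling dilutions in DMSO diluted 20-fold into 100 mM PBS pH 7.4, equilibrated 24 h at room temperature, absorbance read at 620 nm. Value is the highest concentration with no measurable precipitate.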

[2] = Inhibition of Escherichia coli DNA gyrase ATPase subunit A2B2 after 60 mins by malachite green staining assay
Summary of the method: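 E. coli gyrase A2B2, 10 nM, with 0.08 mg/mL DNA in 35 mM Tris pH 7.5, 24 mM KCl, 2 mM MgCl2, 6.5% glycerol, 0.1 mg/mL BSA, 2 mM DTT, 5% DMSO. Started with 1 mM ATP, 30 °C for 60 min. Phosphate read with malachite green at 600 nm after 5 min. IC50 taken against no-compound and no-enzyme controls.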

Staphylococcus aureus [3] = assay: Antibacterial activity against Staphylococcus aureus ATCC 29213 assessed as growth inhibition after 16 to 20 hrs by broth microdilution method; assay type: functional; summary of the method: as §1
Haemophilus influenzae = assay: Antibacterial activity against Haemophilus influenzae ATCC 49247 assessed as growth inhibition after 16 to 20 hrs by broth microdilution method; assay type: functional; summary of the method: as §1
DNA gyrase = DNA gyrase (Staphylococcus aureus, UniProt P0A0K8+P20831); assay: Inhibition of Staphylococcus aureus DNA gyrase ATPase subunit GyrA2/GyrB2 after 60 mins by malachite green staining assay; assay type: protein-complex assay
Summary of the method: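 S. aureus gyrase A2B2, 10 nM, with 0.08 mg/mL DNA in 40 mM HEPES pH 7.6, 10 mM Mg acetate, 0.5 M K glutamate, 0.01 mg/mL BSA, 2 mM DTT, 5% DMSO. Reaction started with 1 mM ATP and run 60 min at 30 °C. Malachite green absorbance read at 600 nm. IC50 derived using no-compound and no-enzyme controls.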

[4] = Plasma protein binding in rat; assay type: ADME, cell-free; conditions: read-out: PPB (converted)
[5] = AUC in mouse at 3 mg/kg, iv; assay type: ADME, organism-based; design: dose 3 mg/kg, route intravenous; conditions: plasma
Summary of the method: (§2)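 Single 3 mg/kg dose given as an IV bolus by tail vein or by oral gavage, dose volume 5 mL/kg. Rats were bled by jugular vein catheter. Anaesthetised mice were bled from the retro-orbital plexus. Plasma was extracted into methanol and drug measured by LC/MS/MS. Cmax (oral), AUC and clearance (IV) and bioavailability were calculated from plasma concentrations.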

[6] = Clearance in mouse at 3 mg/kg, iv; assay type: ADME, organism-based; design: dose 3 mg/kg, route intravenous; conditions: in vivo; summary of the method: as §2
[7] = Oral bioavailability in mouse at 3 mg/kg; assay type: ADME, organism-based; conditions: in vivo; summary of the method: as §2
[8] = Intrinsic clearance in mouse liver microsomes at 10 uM by LC-MS analysis; assay type: ADME, Microsome; conditions: read-out: CLH
Summary of the method: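 Compound at 10 μM, duplicate, 0.1% DMSO, with mouse liver microsomes at 1 mg/mL protein. Started with 1 mM NADPH and stopped at 0, 10, 30 and 60 min. Acetonitrile extracts analysed by LCMS. T1/2 taken from the slope of peak area over time, then converted to intrinsic clearance.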

[9] = Cmax in mouse at 3 mg/kg, po; assay type: ADME, organism-based; design: dose 3 mg/kg, route oral; conditions: in vivo; summary of the method: as §2
Topoisomerase IV = Topoisomerase IV (Staphylococcus aureus, UniProt P0C1S7+P0C1U9); assay: Inhibition of Staphylococcus aureus DNA topoisomerase 4 subunit ParC2/ParE2 after 60 mins by malachite green staining assay; assay type: protein-complex assay
Summary of the method: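 S. aureus topo IV C2E2, 25 nM, with 0.01 mg/mL DNA in 50 mM Tris-HCl pH 7.5, 5 mM MgCl2, 0.35 M K glutamate, 0.05 mg/mL BSA, 5 mM DTT, 1% DMSO. ATP added at 1 mM to start, then 30 °C for 60 min. Malachite green read at 600 nm. IC50 calculated relative to no-compound and no-enzyme controls.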

Staphylococcus aureus [10] = assay: Antibacterial activity against Staphylococcus aureus ATCC 29213 assessed as spontaneous mutant measuring frequency of resistance at 4 to 8 fold MIC relative to control; assay type: functional, organism-based
[11] = Oral bioavailability in rat at 3 mg/kg; assay type: ADME, organism-based; conditions: in vivo; summary of the method: as §2
[12] = Cmax in rat at 3 mg/kg, po; assay type: ADME, organism-based; design: dose 3 mg/kg, route oral; conditions: in vivo; summary of the method: as §2
[13] = Clearance in rat at 3 mg/kg, iv; assay type: ADME, organism-based; design: dose 3 mg/kg, route intravenous; conditions: in vivo; summary of the method: as §2
[14] = AUC in rat at 3 mg/kg, iv; assay type: ADME, organism-based; design: dose 3 mg/kg, route intravenous; conditions: plasma; summary of the method: as §2

Row | Compound | MIC (Streptococcus pyogenes) [µg/mL] | MIC (Enterococcus faecalis) [µg/mL] | solubility kinetic at 24 h [1] [µg/mL] | IC50 [2] [µg/mL] | MIC (Staphylococcus aureus [3]) [µg/mL] | MIC (Haemophilus influenzae) [µg/mL] | IC50 (DNA gyrase) [µM] | AUC [5] [ng·h/mL] | clearance [6] [mL/min/kg] | bioavailability [7] [%] | CLint scaled at 10 µM [8] [mL/min/kg] | Cmax [9] [ng/mL] | bioavailability [11] [%] | Cmax [12] [ng/mL] | clearance [13] [mL/min/kg] | AUC [14] [ng·h/mL] | fraction unbound [4] | IC50 (Topoisomerase IV) [µM] | Activity (Staphylococcus aureus [10])
1 | CCNC(=O)Nc1nc2cc(-c3cnc(N4CCC(C(=O)O)CC4)nc3)cc(-c3ccccn3)c2s1 | 0.03 (≈ 0.0596 µM) | 0.015 (≈ 0.0298 µM) | > 800 | – | 0.12 (≈ 0.238 µM) | 2 (≈ 3.97 µM) | 0.0199 | 900 | 55 | 8 | < 5.8 | 70 | – | – | – | – | 0.007 | 0.0238 | inactive
2 | CCNC(=O)Nc1nc2cc(-c3cnc(N4CCC(C)(C(=O)O)CC4)nc3)cc(-c3ccccn3)c2s1 | 0.06 (≈ 0.116 µM) | 0.015 (≈ 0.029 µM) | > 800 | – | 0.12 (≈ 0.232 µM) | 2 (≈ 3.86 µM) | 0.0155 | – | – | – | < 5.8 | – | – | 1800 | 2.8 | – | 0.007 | 0.0155 | inactive
3 | CCNC(=O)Nc1nc2cc(-c3cnc(N4CCC(C(=O)O)(c5ccccc5)CC4)nc3)cc(-c3ccccn3)c2s1 | 0.5 (≈ 0.863 µM) | 0.06 (≈ 0.104 µM) | 12.5 (≈ 21.6 µM) | 0.013 (≈ 0.0224 µM) | 0.5 (≈ 0.863 µM) | > 16 | – | – | – | – | < 5.8 | – | – | – | – | – | – | – | –
4 | CCNC(=O)Nc1nc2cc(-c3cnc(N4CCC(C(=O)O)(C(F)(F)F)CC4)nc3)cc(-c3ccccn3)c2s1 | 0.25 (≈ 0.437 µM) | 0.25 (≈ 0.437 µM) | > 800 | – | 2 (≈ 3.5 µM) | 16 (≈ 28 µM) | 0.028 | – | – | – | – | – | – | – | – | – | – | – | –

More lines, in order of falling MIC (Streptococcus pyogenes), values ahead:

Row | MIC (Streptococcus pyogenes) [µg/mL] | MIC (Enterococcus faecalis) [µg/mL] | solubility kinetic at 24 h [1] [µg/mL] | IC50 [2] [µg/mL] | MIC (Staphylococcus aureus [3]) [µg/mL] | MIC (Haemophilus influenzae) [µg/mL] | IC50 (DNA gyrase) [µM] | AUC [5] [ng·h/mL] | clearance [6] [mL/min/kg] | bioavailability [7] [%] | CLint scaled at 10 µM [8] [mL/min/kg] | Cmax [9] [ng/mL] | bioavailability [11] [%] | Cmax [12] [ng/mL] | clearance [13] [mL/min/kg] | AUC [14] [ng·h/mL] | Compound | fraction unbound [4] | IC50 (Topoisomerase IV) [µM] | Activity (Staphylococcus aureus [10])
5 | 0.5 (≈ 0.966 µM) | 0.5 (≈ 0.966 µM) | 6.25 (≈ 12.1 µM) | 0.007 (≈ 0.0135 µM) | 0.5 (≈ 0.966 µM) | 8 (≈ 15.5 µM) | – | – | – | – | – | – | – | – | – | – | CCNC(=O)Nc1nc2cc(-c3cnc(N4CCCCC4(C)C(=O)O)nc3)cc(-c3ccccn3)c2s1 (configuration not stated) | – | – | –
6 | 0.12 (≈ 0.232 µM) | 0.03 (≈ 0.0581 µM) | > 800 | – | 0.12 (≈ 0.232 µM) | 2 (≈ 3.87 µM) | 0.0232 | 7600 | 6.5 | 33 | < 5.8 | 1700 | 31 | 600 | 7.6 | 6600 | CCNC(=O)Nc1nc2cc(-c3ccc(N4CCC(C)(C(=O)O)CC4)nc3)cc(-c3ccccn3)c2s1 | – | – | –
7 | 0.06 (≈ 0.113 µM) | 0.015 (≈ 0.0282 µM) | > 800 | – | 0.06 (≈ 0.113 µM) | 4 (≈ 7.52 µM) | 0.0226 | 14300 | 3.5 | 87 | < 5.8 | 6100 | 80 | 3500 | 1.5 | 27700 | CCNC(=O)Nc1nc2cc(-c3cnc(N4CCC(CC)(C(=O)O)CC4)nc3)cc(-c3ccccn3)c2s1 | – | – | –
8 | 0.06 (≈ 0.119 µM) | 0.25 (≈ 0.496 µM) | > 800 | – | 0.5 (≈ 0.993 µM) | 1 (≈ 1.99 µM) | 0.00993 | – | – | – | – | – | – | – | – | – | CCNC(=O)Nc1nc2cc(-c3cnc(N4CCCC4(C)C(=O)O)nc3)cc(-c3ccccn3)c2s1 (configuration not stated) | – | – | –
9 | 0.06 (≈ 0.116 µM) | 0.06 (≈ 0.116 µM) | > 800 | – | 1 (≈ 1.94 µM) | 4 (≈ 7.74 µM) | 0.029 | – | – | – | – | – | – | – | – | – | CCNC(=O)Nc1nc2cc(-c3cncc(N4CCC(C)(C(=O)O)CC4)c3)cc(-c3ccccn3)c2s1 | – | – | –

Source: ChEMBL document CHEMBL3091378, “Design, synthesis and biological evaluation of α-substituted isonipecotic acid benzothiazole analogues as potent bacterial type II topoisomerase inhibitors” (Bioorg Med Chem Lett, 2013)
